For 25 compounds, Cell growth and Benzidine positive cells results are on record in ChEMBL document CHEMBL1121698, “Cyclic urea and thiourea derivatives as inducers of murine erythroleukemia differentiation” (1981).

Assay type in all cases: functional, Mus musculus
In assay [1] the test system is Friend leukemia cell line. The assay is described as follows: Cell growth of friend erythroleukemia cells measured as percentage of control on day 6 at a concentration of 4 mM. The note with it: at 4 mM.
Assay [2] relates to Friend leukemia cell line. The assay can be described thus: Percent of untreated control cell growth evaluated in friend leukemia cells on day 3 at a concentration of 4 mM. The note with it: at 4 mM.
For assay [3], the system named is Friend leukemia cell line. The assay is described as follows: The degree of erythroid maturation was measured by assessing the proportion of benzidine-positive friend leukemia cells at a concentration of 4 mM. The procedure, abridged:
(§1)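 Friend erythroleukemia clone 745A cells seeded at 10^5 cells/mL in DMEM with 15% fetal calf serum at 37 °C, 10% CO2. Agent given at seeding, continuous exposure, twofold-graded concentrations; Me2SO positive control in each experiment. On day 6, hemoglobin-containing cells scored cytologically by staining with acid benzidine peroxide. Optimum concentration averaged from at least two experiments.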

The subject of assay [4] is Friend leukemia cell line. The assay is described as follows: The degree of erythroid maturation was measured by assessing the proportion of benzidine-positive cells at a concentration of 4 mM. The note with it: at 4 mM.
In assay [5] the test system is Friend leukemia cell line. The assay is described as follows: Percent of untreated control cell growth evaluated in friend leukemia cells on day 3 at a concentration of 2 mM. An outline of the steps: (§2)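 Friend murine erythroleukemia clone 745A grown in suspension at 37 °C, 10% CO2, in DMEM with 15% fetal calf serum, streptomycin and penicillin. Agent added at seeding of exponentially growing cells (10^5 cells/mL), continuous exposure over twofold-graded concentrations. Cell numbers counted electronically on days 3 and 6, expressed relative to untreated control. At least two separate experiments.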

In assay [6] the test system is Friend leukemia cell line. The assay can be described thus: Cell growth of friend erythroleukemia cells measured as percentage of control on day 6 at a concentration of 2 mM. The procedure, abridged: as §2
The subject of assay [7] is Friend leukemia cell line. The assay can be described thus: The degree of erythroid maturation was measured by assessing the proportion of benzidine-positive cells at a concentration of 2 mM. The procedure, abridged:
as §1

The test system of assay [8] is Friend leukemia cell line. The assay can be described thus: The degree of erythroid maturation was measured by assessing the proportion of benzidine-positive friend leukemia cells at a concentration of 0.1-10 mM. An outline of the steps: as §1
The test system of assay [9] is Friend leukemia cell line. The assay is described as follows: Percent of untreated control cell growth evaluated in friend leukemia cells on day 3 at a concentration of 0.1-10 mM. An outline of the steps: as §2
The subject of assay [10] is Friend leukemia cell line. The assay can be described thus: Cell growth of friend erythroleukemia cells measured as percentage of control on day 6 at a concentration of 0.1-10 mM. An outline of the steps: as §2
Assay [11] deals with Friend leukemia cell line. The assay is described as follows: The degree of erythroid maturation was measured by assessing the proportion of benzidine-positive friend leukemia cells at a concentration of 2 mM. An outline of the steps: as §1
For assay [12], the system named is Friend leukemia cell line. The assay is described as follows: The degree of erythroid maturation was measured by assessing the proportion of benzidine-positive friend leukemia cells at a concentration of 16 mM. The procedure, abridged:
as §1

In assay [13] the test system is Friend leukemia cell line. The assay can be described thus: Percent of untreated control cell growth evaluated in friend leukemia cells on day 3 at a concentration of 16 mM. The procedure, abridged:
as §2

The subject of assay [14] is Friend leukemia cell line. The assay can be described thus: Cell growth of friend erythroleukemia cells measured as percentage of control on day 6 at a concentration of 16 mM. An outline of the steps:
as §2

Assay [15] concerns Friend leukemia cell line. The assay can be described thus: Percent of untreated control cell growth evaluated in friend leukemia cells on day 3 at a concentration of 1 mM. The procedure, abridged: as §2
Assay [16] deals with Friend leukemia cell line. The assay can be described thus: Cell growth of friend erythroleukemia cells measured as percentage of control on day 6 at a concentration of 1 mM. An outline of the steps: as §2
In assay [17] the test system is Friend leukemia cell line. The assay is described as follows: The degree of erythroid maturation was measured by assessing the proportion of benzidine-positive friend leukemia cells at a concentration of 1 mM. An outline of the steps:
as §1

Assay [18] has as its system Friend leukemia cell line. The assay can be described thus: The degree of erythroid maturation was measured by assessing the proportion of benzidine-positive cells at a concentration of 210 mM. The procedure, abridged: as §1
The subject of assay [19] is Friend leukemia cell line. The assay can be described thus: Percent of untreated control cell growth evaluated in friend leukemia cells on day 3 at a concentration of 105 mM. The procedure, abridged: as §2
The subject of assay [20] is Friend leukemia cell line. The assay is described as follows: Cell growth of friend erythroleukemia cells measured as percentage of control on day 6 at a concentration of 105 mM. The procedure, abridged: as §2
The subject of assay [21] is Friend leukemia cell line. The assay is described as follows: Effect on the replication and erythroid differentiation of friend leukemia cells on day 3 at a concentration of 210 mM.
For assay [22], the system named is Friend leukemia cell line. The assay can be described thus: Effect on the replication and erythroid differentiation of friend leukemia cells on day 6 at a concentration of 210 mM.

As for `CCN1CCCN(CC)C1=O`, the Cell growth came out at 127% in assay [1] and 160% in assay [2]. The Benzidine positive cells in assay [3] came out at 70%.

In [4], `CN1CCCN(C)C1=S` came in with a Benzidine positive cells of 83%. Moreover, the Cell growth in [1] is given as 135%; in assay [2], 75%.

For `SC1=NCCCCN1`, the Cell growth in assay [5] was 54%; in [6] it was 82%. This compound also came in with a Benzidine positive cells in assay [7] of 42%.

Turning to `SC1=NCCCN1`, the Cell growth amounted to 144% in [5] and 44% in [6]. In addition, in [7], the Benzidine positive cells turned out to be 14%.

In turn, `CCCCN1CCCN(CCCC)C1=O` returned a Benzidine positive cells in [8] of less than 1%. Moreover, the values for the Cell growth in assay [9] and in assay [10] were less than 5% and less than 1%, respectively.

`O=C(N1CCCCC1)N1CCCCC1`: the Cell growth in [1] amounted to 33%; in assay [2] it was 28%. Moreover, the Benzidine positive cells in assay [3] is reported as 10%.

Turning to `CCN1CCCCN(CC)C1=O`, the Cell growth in assay [1] is listed as 131%; in assay [2], 40%. Further, the Benzidine positive cells in assay [3] worked out at 31%.

In [11], `CCN(CC)C(=O)N(CC)CC` yielded a Benzidine positive cells of 68%. Further, the Cell growth in [5] is given as 69%; in [6], 77%.

Take `O=C1NCCN1`: the Benzidine positive cells in [4] is reported as 4%. Also, the Cell growth in assay [1] turned out to be 108%; in [2], 88%.

In [12], `CCN1CCN(CC)C1=O` came in with a Benzidine positive cells of 81%. In addition, the Cell growth in assay [13] is 36%; in assay [14], 140%.

`CCN1CCN(CC)C1=S`: the Benzidine positive cells in [11] was 84%. The Cell growth amounted to 60% in assay [5] and 120% in [6].

In the case of `CN(C)C(=S)N(C)C`, the figures for the Cell growth in assay [5] and in [6] were 123% and 98%, respectively. The Benzidine positive cells in [7] was 79%.

Turning to `CN1CCCN(C)C1=O`, the Cell growth in assay [5] is listed as 90%; in [6], 87%. In assay [7], the Benzidine positive cells came to 92%.

Consider `CN1CCCNC1=O`, for which the Cell growth is listed as 46% in assay [5] and 136% in assay [6]. In [7], the Benzidine positive cells amounted to 50%.

`CN1CCN(C)C1=O` gave a Benzidine positive cells in assay [4] of 92%. Besides, the Cell growth came to 73% in assay [1] and 70% in assay [2].

With `CCN(CC)C(=S)N(CC)CC`, the Benzidine positive cells in assay [8] is listed as less than 1%. Further, the Cell growth is given as less than 4% in [9] and less than 1% in assay [10].

On to `O=C1NCCCCN1`, for which the Cell growth in [5] is given as 93%; in [6], 104%. The compound also gave a Benzidine positive cells in assay [7] of 66%.

Regarding `O=C1NCCCN1`, the Benzidine positive cells in assay [4] was 15%. Also, the Cell growth is listed as 121% in [1] and 124% in assay [2].

Regarding `CN1CCCCN(C)C1=O`, the Cell growth in assay [1] was 61%; in assay [2] it was 25%. The Benzidine positive cells in [3] is 92%.

On to `CN1CCN(C)C1=S`, for which the Cell growth in [5] stood at 102%; in assay [6] it was 95%. In addition, the Benzidine positive cells in [7] was found to be 66%.

For the compound `CN1CCCCN(C)C1=S`, the Cell growth in assay [1] is 73%; in assay [2] it was 64%. For the same compound, the Benzidine positive cells in assay [3] is given as 79%.

As to `CCN1CCCN(CC)C1=S`, the results for the Cell growth in [15] and in assay [16] were 45% and 97%, respectively. In assay [17], this compound came in with a Benzidine positive cells of 61%.

Turning to `CN1CCCN=C1S`, the figures for the Cell growth in assay [5] and in assay [6] were 107% and 166%, respectively. Besides, in [7], the Benzidine positive cells is recorded as 22%.

Take `C[S+](C)[O-]` [DIMETHYL SULFOXIDE]: the results for the Benzidine positive cells in [4] and in assay [18] were 75% and 94%, respectively. For the same compound, the Cell growth in [19] was found to be 70%; in assay [20] it was 120%; in assay [21], 72%; in assay [22] it was 110%.

On to `S=C1NCCN1` [ETHYLENE THIOUREA], for which the Benzidine positive cells in [4] is listed as 21%. The Cell growth is recorded as 62% in assay [1] and 128% in assay [2].
